Data: ChEMBL document CHEMBL4359867, “Design, synthesis and biological evaluation of novel 4-anilinoquinazoline derivatives as hypoxia-selective EGFR and VEGFR-2 dual inhibitors” (Eur J Med Chem, 2019)
Calls of active or inactive are those of the source. The calls are words filed in the database; no cut-off is given here.

Key:
[1] = molecular target: Vascular endothelial growth factor receptor 2 (Homo sapiens, UniProt P35968); assay: Inhibition of N-terminal GST-tagged human VEGFR2 cytoplasmic domain (790 to 1356 residues) expressed in baculovirus expression system using FAM-22 peptide as substrate incubated for 10 mins followed by substrate addition by caliper method
Chain of Vascular endothelial growth factor receptor 2 (P35968 whole entry, the tested form may be a part): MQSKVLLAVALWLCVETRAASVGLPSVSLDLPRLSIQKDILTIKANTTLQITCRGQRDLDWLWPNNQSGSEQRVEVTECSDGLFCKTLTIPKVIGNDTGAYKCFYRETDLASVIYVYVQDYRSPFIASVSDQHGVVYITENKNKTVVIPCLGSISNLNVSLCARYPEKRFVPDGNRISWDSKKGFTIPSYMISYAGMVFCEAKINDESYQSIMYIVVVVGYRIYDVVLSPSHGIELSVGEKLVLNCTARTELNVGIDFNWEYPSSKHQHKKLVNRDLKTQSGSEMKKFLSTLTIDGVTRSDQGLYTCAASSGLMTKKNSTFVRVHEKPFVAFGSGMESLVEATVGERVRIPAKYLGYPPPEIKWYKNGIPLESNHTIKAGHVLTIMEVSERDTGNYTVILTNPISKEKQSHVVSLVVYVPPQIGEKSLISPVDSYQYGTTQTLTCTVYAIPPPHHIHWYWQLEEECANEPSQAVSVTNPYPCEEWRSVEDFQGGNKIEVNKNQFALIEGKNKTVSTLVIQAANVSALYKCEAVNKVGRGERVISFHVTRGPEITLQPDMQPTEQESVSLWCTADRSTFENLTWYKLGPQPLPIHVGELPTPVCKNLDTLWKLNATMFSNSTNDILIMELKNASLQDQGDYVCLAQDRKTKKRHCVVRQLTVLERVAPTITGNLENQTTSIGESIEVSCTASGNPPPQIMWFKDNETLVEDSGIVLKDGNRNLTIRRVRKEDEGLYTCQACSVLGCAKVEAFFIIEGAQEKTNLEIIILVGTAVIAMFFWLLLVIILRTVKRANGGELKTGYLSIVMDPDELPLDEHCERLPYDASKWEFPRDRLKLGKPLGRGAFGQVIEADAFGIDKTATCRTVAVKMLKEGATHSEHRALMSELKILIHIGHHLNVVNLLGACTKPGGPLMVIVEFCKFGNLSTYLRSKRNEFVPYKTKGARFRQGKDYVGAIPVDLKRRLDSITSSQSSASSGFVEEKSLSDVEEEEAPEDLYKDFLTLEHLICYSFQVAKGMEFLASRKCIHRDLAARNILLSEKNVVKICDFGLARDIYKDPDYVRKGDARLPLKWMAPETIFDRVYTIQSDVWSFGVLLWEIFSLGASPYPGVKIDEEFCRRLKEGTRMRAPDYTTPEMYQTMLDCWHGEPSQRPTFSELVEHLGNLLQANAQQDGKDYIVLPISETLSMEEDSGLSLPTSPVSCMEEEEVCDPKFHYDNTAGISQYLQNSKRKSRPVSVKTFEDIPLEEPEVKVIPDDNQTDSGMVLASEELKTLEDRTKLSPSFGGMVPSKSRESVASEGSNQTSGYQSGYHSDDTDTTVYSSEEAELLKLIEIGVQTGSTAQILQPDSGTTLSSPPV
How it was run: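 Compounds (DMSO stocks 40 μM–0.2 nM, ten levels) tested in duplicate. Enzyme preincubated with compound 10 min at room temperature, then FAM-P22 peptide/ATP added and incubated at 28 °C. Stopped with EDTA-containing buffer. IC50 obtained by four-parameter Hill fit; staurosporine as reference.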

[2] = molecular target: Epidermal growth factor receptor (Homo sapiens, UniProt P00533); assay: Inhibition of N-terminal GST-tagged human EGFR cytoplasmic domain (669 to 1210 residues) expressed in baculovirus expression system using FAM-22 peptide as substrate incubated for 10 mins followed by substrate addition by caliper method
Chain of Epidermal growth factor receptor (P00533 whole entry, the tested form may be a part): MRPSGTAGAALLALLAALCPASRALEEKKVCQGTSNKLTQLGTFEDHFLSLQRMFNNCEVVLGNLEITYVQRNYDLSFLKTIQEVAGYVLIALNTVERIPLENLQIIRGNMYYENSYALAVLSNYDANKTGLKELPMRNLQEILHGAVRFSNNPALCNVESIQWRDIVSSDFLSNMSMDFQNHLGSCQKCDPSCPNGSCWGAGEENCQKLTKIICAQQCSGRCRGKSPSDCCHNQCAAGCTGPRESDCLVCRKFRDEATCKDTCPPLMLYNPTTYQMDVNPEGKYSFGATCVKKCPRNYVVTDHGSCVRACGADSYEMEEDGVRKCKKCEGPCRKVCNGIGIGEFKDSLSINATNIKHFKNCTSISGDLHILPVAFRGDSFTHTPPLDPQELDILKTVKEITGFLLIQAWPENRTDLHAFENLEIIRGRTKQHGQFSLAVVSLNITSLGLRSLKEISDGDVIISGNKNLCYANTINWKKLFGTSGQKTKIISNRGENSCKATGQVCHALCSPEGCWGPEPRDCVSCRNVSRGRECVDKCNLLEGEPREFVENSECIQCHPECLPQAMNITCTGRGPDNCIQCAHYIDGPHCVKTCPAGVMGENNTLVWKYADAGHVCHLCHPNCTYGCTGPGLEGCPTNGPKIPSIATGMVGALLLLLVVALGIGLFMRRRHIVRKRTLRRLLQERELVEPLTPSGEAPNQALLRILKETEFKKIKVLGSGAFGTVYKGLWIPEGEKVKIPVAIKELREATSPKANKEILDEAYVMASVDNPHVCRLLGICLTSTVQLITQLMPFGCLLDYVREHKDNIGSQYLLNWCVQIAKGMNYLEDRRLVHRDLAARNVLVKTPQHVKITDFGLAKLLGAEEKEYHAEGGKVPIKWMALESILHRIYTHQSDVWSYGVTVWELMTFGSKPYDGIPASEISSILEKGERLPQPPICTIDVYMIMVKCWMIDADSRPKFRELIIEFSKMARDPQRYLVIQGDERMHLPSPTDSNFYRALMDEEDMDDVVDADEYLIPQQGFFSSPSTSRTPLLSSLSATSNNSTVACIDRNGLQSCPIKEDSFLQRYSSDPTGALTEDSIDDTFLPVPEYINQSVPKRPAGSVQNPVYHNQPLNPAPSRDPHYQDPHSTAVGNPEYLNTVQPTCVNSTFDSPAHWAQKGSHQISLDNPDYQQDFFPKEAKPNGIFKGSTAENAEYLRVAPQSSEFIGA

[3] = Cytotoxicity against human A549 cells assessed as inhibition of cell growth at 0.5 uM after 48 hrs under normoxic condition by CCk-8 assay relative to control; type: cell-based
How it was run: (§1)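 RPMI-1640 with 10% fetal calf serum. Compounds dissolved in DMSO. Hypoxia produced chemically with cobalt(II) chloride; normoxic wells received no CoCl2. Viability read by CCK-8 (WST-8) at 450 nm, and inhibition ratio calculated against untreated control.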

[4] = Cytotoxicity against human NCI-H446 cells assessed as inhibition of cell growth at 0.5 uM after 48 hrs under normoxic condition by CCk-8 assay relative to control; type: cell-based; how it was run: as §1
A549 [5] = assay: Antiproliferative activity against human A549 cells assessed as inhibition of cell growth at 0.5 uM after 48 hrs under hypoxic condition (200 uM CoCl2) by CCk-8 assay relative to control (reference value: 59.94%); type: functional; how it was run: as §1
NCI-H446 [6] = assay: Antiproliferative activity against human NCI-H446 cells assessed as inhibition of cell growth at 0.5 uM after 48 hrs under hypoxic condition (200 uM CoCl2) by CCk-8 assay relative to control (reference value: 65.84%); type: functional; how it was run: as §1
A549 [7] = assay: Antiproliferative activity against human A549 cells assessed as inhibition of cell growth at 0.5 uM in hypoxia condition (200 uM CoCl2) and under irradiation at 8 Gy for 24 hrs and measured after 24 hrs by CCK8 assay (reference value: 64.135%); type: functional
NCI-H446 [8] = assay: Antiproliferative activity against human NCI-H446 cells assessed as inhibition of cell growth at 0.5 uM in hypoxia condition (200 uM CoCl2) and under irradiation at 8 Gy for 24 hrs and measured after 24 hrs by CCK8 assay (reference value: 68.77%); type: functional
A549 [9] = assay: Antiproliferative activity against human A549 cells assessed as hypoxic sensitive enhancement ratio in presence of CoCl2; type: functional
A549 [10] = assay: Antiproliferative activity against human A549 cells assessed as hypoxic sensitive enhancement ratio in presence of Cocl2 under irradiation; type: functional
NCI-H446 [11] = assay: Antiproliferative activity against human NCI-H446 cells assessed as hypoxic sensitive enhancement ratio in presence of CoCl2; type: functional
NCI-H446 [12] = assay: Antiproliferative activity against human NCI-H446 cells assessed as hypoxic sensitive enhancement ratio in presence of Cocl2 under irradiation; type: functional
A549 [13] = assay: Antitumour activity against human A549 cells xenografted in Balb/c mouse assessed as tumour growth inhibition at 10 mg/kg, po administered daily and mesured at day 17 relative to control; type: functional; conditions: 408 h, read-out: TGI
How it was run: (§2)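 Male BALB/c-nu mice, 1 × 10^7 A549 cells implanted sc in the flank. Dosing began seven days after implantation: 10 mg/kg oral, daily for 17 days, 5 mice per group, with a vehicle control group. Tumour size measured daily by caliper, with body weight and clinical signs also recorded daily. TGI calculated from volume changes relative to starting volumes versus control.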

A549 [14] = assay: Antitumour activity against human A549 cells xenografted in Balb/c mouse assessed as increase in tumour volume at 10 mg/kg, po administered daily and mesured after 7 days; type: functional, organism-based; how it was run: as §2
A549 [15] = assay: Downregulation of VEGF expression in human A549 cells at 5 uM after 24 hrs under normoxic condition by q-PCR analysis relative to control; type: cell-based; conditions: a549, 24 h
A549 [16] = assay: Downregulation of VEGF expression in human A549 cells at 5 uM after 24 hrs under hypoxic condition by q-PCR analysis relative to control; type: functional
A549 [17] = assay: Antitumour activity against human A549 cells xenografted in po dosed Balb/c mouse assessed as tumour growth inhibition administered daily for 18 days and […]; type: functional, organism-based
A549 [18] = assay: Antitumour activity against human A549 cells xenografted in Balb/c mouse assessed as tumour growth inhibition at 50 mg/kg, po administered daily and measured at day 18 relative to control; type: functional; conditions: 432 h, read-out: TGI
How it was run: (§3)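 Male BALB/c-nu mice carrying sc flank A549 xenografts (1 × 10^7 cells). Dosing began 6–7 days post-inoculation, with oral 5, 15 or 50 mg/kg daily for 18 days and 3 mice per group. Tumours measured by caliper on days 4, 6, 8, 11, 13, 15 and 18. TGI derived from volume change from dosing start relative to untreated controls.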

A549 [19] = assay: Antitumour activity against human A549 cells xenografted in Balb/c mouse assessed as tumour growth inhibition at 5 mg/kg, po administered daily and measured at day 18 relative to control; type: functional; conditions: 432 h, read-out: TGI; how it was run: as §3
A549 [20] = assay: Antitumour activity against human A549 cells xenografted in Balb/c mouse assessed as tumour growth inhibition at 15 mg/kg, po administered daily and measured at day 18 relative to control; type: functional; conditions: 432 h, read-out: TGI; how it was run: as §3
[21] = Toxicity in Balb/c mouse xenografted with human A549 cells assessed as effect on weight loss at 10 mg/kg, po measured up to 17 days; type: organism-based; conditions: in vivo, 408 h; how it was run: as §2
[22] = Toxicity in po dosed Balb/c mouse assessed as maximum tolerated dose administered 5 times per week for 2 weeks; type: organism-based; conditions: in vivo
[23] = Toxicity in Balb/c mouse assessed as effect on clinical signs at 100 mg/kg, po administered 5 times per week for 2 weeks; type: organism-based; conditions: in vivo, 336 h
How it was run: (§4)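 Male BALB/c-nu mice dosed orally at 100 mg/kg, five times a week for two weeks with two days off each weekend. Clinical signs of toxicity and body weight monitored.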

[24] = Toxicity in Balb/c mouse assessed as weight loss at 100 mg/kg, po administered 5 times per week for 2 weeks; type: organism-based; conditions: in vivo, 336 h; how it was run: as §4
[25] = Toxicity in Balb/c mouse xenografted with human A549 cells assessed as reduction in body weight at 10 mg/kg, po measured up to 8 days; type: organism-based; conditions: in vivo, 192 h; how it was run: as §2

Row | Compound | IC50 [1] [nM] | IC50 [2] [nM] | inhibition at 48 h, 0.5 µM [3] [%] | inhibition at 48 h, 0.5 µM [4] [%] | inhibition (INH) (A549 [5]) [%] | inhibition (INH) (NCI-H446 [6]) [%] | inhibition (INH) (A549 [7]) [%] | inhibition (INH) (NCI-H446 [8]) [%] | Ratio (A549 [9]) | Ratio (A549 [10]) | Ratio (NCI-H446 [11]) | Ratio (NCI-H446 [12]) | further results
1 | COc1cc2c(Nc3ccc(C)c(Br)c3)ncnc2cc1OCCNC(=O)Cn1cnc([N+](=O)[O-])n1 | 184 | 18.5 | – | – | – | – | – | – | – | – | – | – | –
2 | COc1cc2c(Nc3ccc(Br)cc3F)ncnc2cc1OCC1CCN(C(=O)Cn2cncc2[N+](=O)[O-])CC1 | 27.1 | 3.23 | – | – | – | – | – | – | – | – | – | – | –
3 | COc1cc2/c(=N/c3ccc(Br)cc3F)nc[nH]c2cc1OCC1CCN(C)CC1 [VANDETANIB] | – | – | – | – | 67.26 | 77.67 | 81.44 | 82.02 | – | – | – | – | inhibition in vivo at 10 mg/kg (A549 [13]): 62.1%; Activity (A549 [14]): Active
4 | COc1cc2c(Nc3ccc(Br)cc3F)ncnc2cc1OCCNC(=O)Cn1cnc([N+](=O)[O-])n1 | 86.8 | 43.6 | 14.9 | 16.8 | 72.99 | 76.34 | 80.3 | 79.03 | 1.19 | 0.9 | 1.07 | 0.85 | –
5 | COc1cc2c(Nc3ccc(Br)cc3F)ncnc2cc1OCCOCCNC(=O)Cn1cnc([N+](=O)[O-])n1 | 36.8 | 5.9 | 6.75 | 18.9 | 75.86 | 84.37 | 86.41 | 88.66 | 1.32 | 0.96 | 1.17 | 0.93 | fold change (FC) (A549 [15]): 0.1571; fold change (FC) (A549 [16]): 0.0011; inhibition in vivo at 10 mg/kg (A549 [13]): 63.9%; Activity (A549 [14]): Active; inhibition (A549 [17]): Dose-dependent effect; inhibition in vivo at 50 mg/kg (A549 [18]): 80.5%; inhibition in vivo at 5 mg/kg (A549 [19]): 31.2%; inhibition in vivo at 15 mg/kg (A549 [20]): 68.3%; Activity [21]: Non-Toxic; MTD at 336 h [22]: 100 mg/kg; Activity [23]: Non-Toxic; Activity [24]: Non-Toxic
6 | COc1cc2c(Nc3ccc(Br)cc3F)ncnc2cc1OCC1CCN(C)CC1 [VANDETANIB] | – | – | 21.1 | 25.6 | – | – | – | – | – | – | – | – | Activity [25]: Toxic
7 | COc1cc2c(Nc3ccc(F)cc3Cl)ncnc2cc1OCCNC(=O)Cn1cnc([N+](=O)[O-])n1 | 517 | 48.1 | – | – | – | – | – | – | – | – | – | – | –

Second part, led by results:

Row | IC50 [1] [nM] | IC50 [2] [nM] | Compound | inhibition at 48 h, 0.5 µM [3] [%] | inhibition at 48 h, 0.5 µM [4] [%] | inhibition (INH) (A549 [5]) [%] | inhibition (INH) (NCI-H446 [6]) [%] | inhibition (INH) (A549 [7]) [%] | inhibition (INH) (NCI-H446 [8]) [%] | Ratio (A549 [9]) | Ratio (A549 [10]) | Ratio (NCI-H446 [11]) | Ratio (NCI-H446 [12]) | further results
8 | 864 | 16.4 | COc1cc2c(Nc3ccc(F)cc3)ncnc2cc1OCCOCCNC(=O)Cn1cnc([N+](=O)[O-])n1 | 8.43 | 11.1 | 72.53 | 78.7 | 76.94 | 80.58 | 1.25 | 0.86 | 1.13 | 0.86 | –
9 | 407 | 0.37 | COc1cc2c(Nc3ccc(C)c(Br)c3)ncnc2cc1OCCOCCNC(=O)Cn1cnc([N+](=O)[O-])n1 | 5.48 | 18.6 | 65.39 | 77.71 | 69.18 | 80.1 | 1.15 | 0.8 | 1.08 | 0.86 | –
10 | 2870 | 12.9 | COc1cc2c(Nc3ccc(F)cc3Cl)ncnc2cc1OCCOCCOCCNC(=O)Cn1cnc([N+](=O)[O-])n1 | – | – | – | – | – | – | – | – | – | – | –
11 | 1880 | 20 | COc1cc2c(Nc3ccc(F)c(F)c3)ncnc2cc1OCCOCCOCCNC(=O)Cn1cnc([N+](=O)[O-])n1 | – | – | – | – | – | – | – | – | – | – | –
12 | 4080 | 20.8 | COc1cc2c(Nc3ccc(F)cc3Cl)ncnc2cc1OCCOCCNC(=O)Cn1cnc([N+](=O)[O-])n1 | 10.3 | 13.9 | 69.01 | 80.31 | 77.88 | 83.35 | 1.17 | 0.89 | 1.14 | 0.89 | –
13 | 1100 | 3.7 | COc1cc2c(Nc3ccc(F)c(F)c3)ncnc2cc1OCCOCCNC(=O)Cn1cnc([N+](=O)[O-])n1 | – | – | – | – | – | – | – | – | – | – | –
14 | 1200 | 3.11 | COc1cc2c(Nc3cccc(F)c3)ncnc2cc1OCCOCCNC(=O)Cn1cnc([N+](=O)[O-])n1 | – | – | – | – | – | – | – | – | – | – | –
15 | 217 | 4.95 | COc1cc2c(Nc3ccc(Br)cc3F)ncnc2cc1OCCOCCOCCNC(=O)Cn1cnc([N+](=O)[O-])n1 | 16 | 20.4 | 74.36 | 78.81 | 80.36 | 84.92 | 1.2 | 0.9 | 1.08 | 0.91 | –
16 | 67.8 | – | COc1cc2c(Nc3ccc(Cl)c(Cl)c3F)ncnc2cc1OCCOCCNC(=O)Cn1cnc([N+](=O)[O-])n1 | 13.8 | 20.5 | 82.25 | 77.9 | 80.7 | 85 | – | – | – | – | fold change (FC) (A549 [15]): 0.1833; fold change (FC) (A549 [16]): 0.0037; inhibition in vivo at 10 mg/kg (A549 [13]): 49%; Activity (A549 [14]): Active; inhibition (A549 [17]): Dose-dependent effect; inhibition in vivo at 50 mg/kg (A549 [18]): 76.3%; inhibition in vivo at 5 mg/kg (A549 [19]): 28.1%; inhibition in vivo at 15 mg/kg (A549 [20]): 63.9%; Activity [21]: Non-Toxic
17 | 245 | 6.24 | COc1cc2c(Nc3ccc(C)c(Br)c3)ncnc2cc1OCCOCCOCCNC(=O)Cn1cnc([N+](=O)[O-])n1 | – | – | – | – | – | – | – | – | – | – | –
